Experimental data reported in ChEMBL document CHEMBL1137900, “Quinazolinone fungal efflux pump inhibitors. Part 2: In vitro structure-activity relationships of (N-methyl-piperazinyl)-containing derivatives” (Bioorg Med Chem Lett, 2004).
Converted amounts (≈) assume the structure as drawn.

Key:
Candida albicans [1] = test: In vitro minimum potentiation concentration to achieve an 8-fold reduction in fluconazole MIC against Candida albicans strain YEM15 (overexpressing both CDR1 and CDR2); assay type: functional
Outline: (§1)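 Checkerboard assay in RPMI 1640 following the NCCLS M27-A broth dilution method. Fluconazole MIC was measured with and without varying concentrations of efflux pump inhibitor. MPC8 is the lowest inhibitor concentration giving an 8-fold reduction in fluconazole MIC. Some analogues were tested only in an abbreviated format: inhibitor concentration varied at fixed fluconazole of 1/8 and 1/32 MIC.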

Nakaseomyces glabratus [2] = test: In vitro minimum potentiation concentration to achieve an 8-fold reduction in fluconazole MIC against Candida glabrata strain YEM19 (overexpressing both CgDR1 and CgDR2); assay type: functional; outline: as §1
Saccharomyces cerevisiae [3] = test: In vitro concentration required to inhibit 80% growth of Saccharomyces cerevisiae strain Y170 (CgCDR1 over-expressed) after 48 h; assay type: functional
Saccharomyces cerevisiae [4] = test: In vitro concentration required to inhibit 80% growth of Saccharomyces cerevisiae strain Y218 (CgCDR2 over-expressed) after 48 h; assay type: functional
Saccharomyces cerevisiae [5] = test: In vitro concentration required to inhibit 80% growth of Saccharomyces cerevisiae strain YEM172 (CDR1 over-expressed) after 48 h; assay type: functional
Saccharomyces cerevisiae [6] = test: In vitro concentration required to inhibit 80% growth of Saccharomyces cerevisiae strain YEM171 (CDR2 over-expressed) after 48 h; assay type: functional
Saccharomyces cerevisiae [7] = test: In vitro concentration required to inhibit 80% growth of Saccharomyces cerevisiae strain YEM139 (PDR5 deleted) after 48 h; assay type: functional
Candida albicans [8] = test: In vitro concentration required against Candida albicans strain YEM 15; assay type: functional
Candida albicans [9] = test: In vitro minimum inhibitory concentration against Candida albicans; assay type: functional
Outline: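 C. albicans YEM15 (over-expresses CDR1 and CDR2) tested by broth dilution in RPMI 1640 following NCCLS reference method M27-A. The compound was tested alone, without fluconazole, across a range of concentrations, and the MIC was read as intrinsic antifungal activity.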

Candida albicans [10] = test: In vitro concentration to inhibit Candida albicans CDR2 transporter gene over-expressed in Saccharomyces cerevisiae strain YEM171; assay type: functional, organism-based
Outline: (§2)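 Yeast strains over-expressing single pumps, inoculum 10^4 cells, incubated at 30 °C in YPD. Inhibitor concentration was varied against one fixed fluconazole concentration. That concentration was the geometric mean of the test strain's fluconazole MIC and that of the parent pump-deleted strain; for YEM172 it was 8 µg/ml.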

Candida albicans [11] = test: In vitro concentration to inhibit Candida albicans CDR1 transporter gene over-expressed in Saccharomyces cerevisiae strain YEM172; assay type: functional, organism-based; outline: as §2
Nakaseomyces glabratus [12] = test: In vitro concentration to inhibit Candida glabrata CgCDR1 transporter gene over-expressed in Saccharomyces cerevisiae strain Y170; assay type: functional, organism-based; outline: as §2
Nakaseomyces glabratus [13] = test: In vitro concentration to inhibit Candida glabrata CgCDR2 transporter gene over-expressed in Saccharomyces cerevisiae strain Y218; assay type: functional, organism-based; outline: as §2

| SMILES | MPC8 (Candida albicans [1]) [µg/mL] | MPC8 (Nakaseomyces glabratus [2]) [µg/mL] | other results |
| --- | --- | --- | --- |
| COc1ccc(N(C(=O)Nc2cccc(C#N)c2)C(C)c2nc3ccccc3c(=O)n2N2CCN(C)CC2)c(OC)c1 (configuration not stated) | 32 | 32 | – |
| COc1ccc(N(C(=O)Nc2ccc(F)cc2)C(C)c2nc3cccc(F)c3c(=O)n2N2CCN(C)CC2)c(OC)c1 (configuration not stated) | 8 | 8 | – |
| COc1ccc(N(C(=O)Nc2ccc(C)cc2)C(C)c2nc3ccccc3c(=O)n2N2CCN(C)CC2)c(OC)c1 (configuration not stated) | 16 | 4 | – |
| OC(Cn1cncn1)(Cn1cncn1)c1ccc(F)cc1F [FLUCONAZOLE] | – | – | MIC (Saccharomyces cerevisiae [3]): 128 mg/L (≈ 418 µM); MIC (Saccharomyces cerevisiae [4]): 2 mg/L (≈ 6.53 µM); MIC (Saccharomyces cerevisiae [5]): 128 mg/L (≈ 418 µM); MIC (Saccharomyces cerevisiae [6]): 8 mg/L (≈ 26.1 µM); MIC (Saccharomyces cerevisiae [7]): 0.5 mg/L (≈ 1.63 µM); MIC (Candida albicans [8]): 128 mg/L (≈ 418 µM) |
| COc1ccc(N(C(=O)NS(=O)(=O)c2ccc(Cl)cc2)C(C)c2nc3ccccc3c(=O)n2N2CCN(C)CC2)c(OC)c1 (configuration not stated) | >32 | >32 | – |
| COc1ccc(N(C(=O)Nc2ccc(F)cc2)C(C)c2nc3ccccc3c(=O)n2N2CCN(C)CC2)cc1OC (configuration not stated) | >32 | >32 | – |
| COc1ccc(N(C(=O)Nc2ccc(F)cc2)C(C)c2nc3ccc(OCC(N)=O)cc3c(=O)n2N2CCN(C)CC2)c(OC)c1 (configuration not stated) | >32 | >32 | – |
| COc1cc(OC)c(N(C(=O)Nc2ccc(F)cc2)C(C)c2nc3ccccc3c(=O)n2N2CCN(C)CC2)c(OC)c1 (configuration not stated) | >32 | >32 | – |
| CC(c1nc2ccccc2c(=O)n1N1CCN(C)CC1)N(C(=O)Nc1ccc(F)cc1)c1ccc(OCC2CC2)cc1OCC1CC1 (configuration not stated) | 4 | 2 | MIC (Candida albicans [9]): 32 mg/L (≈ 49.9 µM) |
| COc1ccc(N(C(=O)c2ccccc2Cl)C(C)c2nc3ccccc3c(=O)n2N2CCN(C)CC2)c(OC)c1 (configuration not stated) | 4 | >32 | – |
| COc1ccc(N(C(=O)Nc2ccc(F)cc2)[C@H](C)c2nc3cc(F)ccc3c(=O)n2N2CCN(C)CC2)c(OC)c1 | >32 | >32 | IC50 (Candida albicans [10]): > 32 mg/L; IC50 (Candida albicans [11]): > 32 mg/L; IC50 (Nakaseomyces glabratus [12]): > 32 mg/L; IC50 (Nakaseomyces glabratus [13]): > 32 mg/L |
| COc1ccc(NC(C)c2nc3ccccc3c(=O)n2N2CCN(C)CC2)c(OC)c1 (configuration not stated) | >32 | >32 | – |
| COc1ccc(N(C(=O)Nc2ccc(F)cc2)C(C)c2nc3ccc(O)cc3c(=O)n2N2CCN(C)CC2)c(OC)c1 (configuration not stated) | 16 | 1 | – |
| COc1ccc(N(C(=O)NC(C)C)C(C)c2nc3ccccc3c(=O)n2N2CCN(C)CC2)c(OC)c1 (configuration not stated) | >32 | >32 | – |
| COc1ccc(NC(=O)N(c2ccc(OC)cc2OC)C(C)c2nc3ccccc3c(=O)n2N2CCN(C)CC2)cc1 (configuration not stated) | 16 | 2 | – |
| COc1ccc(N(C(=O)Nc2cccc(Cl)c2)C(C)c2nc3ccccc3c(=O)n2N2CCN(C)CC2)c(OC)c1 (configuration not stated) | 1 | 4 | – |
| COc1ccc(N(C(=O)Nc2nc3ccccc3s2)C(C)c2nc3ccccc3c(=O)n2N2CCN(C)CC2)c(OC)c1 (configuration not stated) | 2 | 16 | – |
| CCC(=O)Oc1ccc2nc(C(C)N(C(=O)Nc3ccc(F)cc3)c3ccc(OC)cc3OC)n(N3CCN(C)CC3)c(=O)c2c1 (configuration not stated) | 4 | 4 | – |
| COc1ccccc1N(C(=O)Nc1ccc(F)cc1)C(C)c1nc2ccccc2c(=O)n1N1CCN(C)CC1 (configuration not stated) | >32 | >32 | – |
| COc1ccc(N(C(=O)Nc2ccc(F)cc2)C(C)c2nc3ccc(C)cc3c(=O)n2N2CCN(C)CC2)c(OC)c1 (configuration not stated) | 0.5 | 4 | – |
| CC(c1nc2ccccc2c(=O)n1N1CCN(C)CC1)N(C(=O)Nc1ccc(F)cc1)c1ccccc1 (configuration not stated) | >32 | >32 | – |

| SMILES | MPC8 (Candida albicans [1]) [µg/mL] | MPC8 (Nakaseomyces glabratus [2]) [µg/mL] | other results |
| --- | --- | --- | --- |
| COc1ccc(N(C(=O)Nc2ccc(F)cc2)C(C)c2nc3ccc(Cl)cc3c(=O)n2N2CCN(C)CC2)c(OC)c1 (configuration not stated) | 0.25 | 2 | – |
| CC(c1nc2ccccc2c(=O)n1N1CCN(C)CC1)N(C(=O)Nc1ccc(F)cc1)c1ccc(F)cc1F (configuration not stated) | 8 | 32 | – |
| COc1ccc(N(C(=O)Nc2ccc(F)cc2)C(C)c2nc3cc(Cl)ccc3c(=O)n2N2CCN(C)CC2)c(OC)c1 (configuration not stated) | 0.12 | 0.5 | – |
| COc1cccc(N(C(=O)Nc2ccc(F)cc2)C(C)c2nc3ccccc3c(=O)n2N2CCN(C)CC2)c1 (configuration not stated) | 16 | >32 | – |
| COc1ccc(N(C(C)c2nc3ccccc3c(=O)n2N2CCN(C)CC2)S(=O)(=O)c2ccc(Cl)cc2)c(OC)c1 (configuration not stated) | 32 | >32 | – |
| COc1ccc(N(C(=O)c2ccc(Cl)cc2)C(C)c2nc3ccccc3c(=O)n2N2CCN(C)CC2)c(OC)c1 (configuration not stated) | 4 | >32 | – |
| COc1ccc(N(C(=O)Nc2ccc(F)cc2)C(C)c2nc3cc(F)ccc3c(=O)n2N2CCN(C)CC2)c(OC)c1 (configuration not stated) | 0.5 | 1 | – |
| COc1cc(N(C(=O)Nc2ccc(F)cc2)C(C)c2nc3ccccc3c(=O)n2N2CCN(C)CC2)cc(OC)c1OC (configuration not stated) | 8 | >32 | – |
| COc1ccc(N(C(=O)Nc2ccccc2)C(C)c2nc3ccccc3c(=O)n2N2CCN(C)CC2)c(OC)c1 (configuration not stated) | 16 | 16 | – |
| COc1ccc(N(C(=O)Nc2ccccc2Cl)C(C)c2nc3ccccc3c(=O)n2N2CCN(C)CC2)c(OC)c1 (configuration not stated) | >32 | >32 | – |
| COc1ccc(N(C(=O)Nc2ccc(F)cc2)C(C)c2nc3ccccc3c(=O)n2N2CCN(C)CC2)c(OC)c1 (configuration not stated) | 4 | 4 | – |
| COc1ccc(N(C(=O)Nc2ccc(Cl)cc2)C(C)c2nc3ccccc3c(=O)n2N2CCN(C)CC2)c(OC)c1 (configuration not stated) | 2 | 1 | – |
| COc1ccc(N(C(=O)Oc2ccc(Cl)cc2)C(C)c2nc3ccccc3c(=O)n2N2CCN(C)CC2)c(OC)c1 (configuration not stated) | 32 | 32 | – |
| COc1ccc(N(C(=O)Nc2ccc(F)cc2)C(C)c2nc3ccccc3c(=O)n2N2CCN(C)CC2)cc1 (configuration not stated) | 8 | 32 | – |
| Cc1ccc(N(C(=O)Nc2ccc(F)cc2)C(C)c2nc3ccccc3c(=O)n2N2CCN(C)CC2)c(C)c1 (configuration not stated) | 8 | >32 | – |
| COc1ccc(N(C(=O)Nc2ccc(F)cc2)C(C)c2nc3ccc(F)cc3c(=O)n2N2CCN(C)CC2)c(OC)c1 (configuration not stated) | 1 | 2 | – |
| COc1ccc(N(C(=O)Nc2ccc(F)cc2)C(C)c2nc3c(OC)cccc3c(=O)n2N2CCN(C)CC2)c(OC)c1 (configuration not stated) | 8 | 8 | – |
| CC(c1nc2ccccc2c(=O)n1N1CCN(C)CC1)N(C)C(=O)Nc1ccc(F)cc1 (configuration not stated) | >32 | >32 | – |
| COc1ccc(N(C(=O)Nc2ccc(F)cc2)C(C)c2nc3ccc(OC)cc3c(=O)n2N2CCN(C)CC2)c(OC)c1 (configuration not stated) | 0.5 | 2 | – |
| COc1ccc(N(C(=O)Nc2ccc(F)cc2)C(C)c2nc3cc(F)c(F)cc3c(=O)n2N2CCN(C)CC2)c(OC)c1 (configuration not stated) | 0.12 | 0.5 | – |
| COc1ccc(N(C(=O)Nc2ccc(F)cc2)[C@@H](C)c2nc3cc(F)ccc3c(=O)n2N2CCN(C)CC2)c(OC)c1 | 0.25 | 0.5 | IC50 (Candida albicans [10]): 16 mg/L (≈ 27.7 µM); IC50 (Candida albicans [11]): 0.5 mg/L (≈ 0.864 µM); IC50 (Nakaseomyces glabratus [12]): 2 mg/L (≈ 3.46 µM); IC50 (Nakaseomyces glabratus [13]): 32 mg/L (≈ 55.3 µM) |
